Active and inactive are the calls of the source. The calls are words filed in the database; no cut-off is given here.
Experiments:
Plasmodium falciparum = test: Antimalarial activity against chloroquine-resistant Plasmodium falciparum W2; assay type: functional, organism-based
[1] = test system: Mycobacterium tuberculosis; test: Antimycobacterial activity against Mycobacterium tuberculosis at 6.25 ug/ml by Alamar blue assay; assay type: functional
How it was run: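 Single-concentration screen at 6.25 µg/mL against *M. tuberculosis* growth, read out as percent inhibition.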

NCI-H460 = test: Antiproliferative activity against human NCI-H460 cells after 48 hrs by SRB assay; assay type: functional, cell-based
How it was run: (§1)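 NCI one-dose primary prescreen in a three-line panel (MCF-7 breast, NCI-H460 non-small cell lung, SF-268 CNS). Cytotoxicity was judged against untreated control cells. Antiproliferative activity in this prescreen is required before testing in the 60-cell-line panel.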

SF-268 = test: Antiproliferative activity against human SF268 cells after 48 hrs by SRB assay; assay type: functional, cell-based; how it was run: as §1
Hepatitis B virus = test: Antiviral activity against HBV in human HepG2(2.2.15) cells at 30 mM; assay type: functional, organism-based
MCF7 = test: Antiproliferative activity against human MCF7 cells after 48 hrs by SRB assay; assay type: functional, cell-based; how it was run: as §1

Row | Compound | IC50 (Plasmodium falciparum) [µM] | inhibition at 6.25 µg/mL [1] [%] | Activity (NCI-H460) | Activity (SF-268) | Activity (Hepatitis B virus) | Activity (MCF7)
1 | CC(=O)OC/C1=C\C[C@]2(C)CC(=O)C(=C(C)C)[C@H]2CC[C@]2(C)O[C@H]2CC1 | 30.6 | – | – | – | – | –
2 | C=C1CC/C=C(\C)CC[C@@H]2C(=C(C)C)C(=O)C[C@@]2(C)C[C@@H]1O | 36.4 | – | – | – | – | –
3 | C/C1=C/C[C@]2(C)C(=O)C=C(C(C)C)[C@H]2CC[C@@]2(C)O[C@@H]2CC1 | ≥ 100 | ≤ 50 | – | – | – | –
4 | CC(C)=C1C(=O)C[C@@]2(C)C/C=C(\C)CCC(=O)[C@H](C)CC[C@H]12 | 13.2 | ≤ 50 | inactive | inactive | inactive | inactive
5 | C/C1=C\C[C@]2(C)C(=O)C=C(C(C)C)[C@H]2CC[C@]2(C)O[C@H]2CC1 | 43 | – | – | – | – | –
6 | C/C1=C/C[C@]2(C)CC(=O)C(C(C)C)[C@H]2C/C=C(\C)[C@H](OO)CC1 (relative stereo) | 40.9 | – | – | – | – | –
7 | C=C1CC[C@@H]2O[C@@]2(C)CC[C@@H]2C(=C(C)C)C(=O)C[C@@]2(C)C[C@@H]1OC(C)=O | 36.1 | – | – | – | – | –
8 | C=C1CCC(=O)[C@@H](C)CC[C@@H]2C(=C(C)C)C(=O)C[C@@]2(C)C[C@@H]1OC(C)=O | 50 | – | – | – | – | –
9 | CC1=CC[C@@H](O)[C@]2(C)CC[C@@H]3C(=C(C)C)C(=O)C[C@@]3(C)C[C@@H]12 | 59.6 | ≤ 50 | – | – | – | –
10 | C/C1=C/C[C@]2(C)C(=O)C=C(C(C)C)[C@H]2C/C=C(\C)[C@H](OO)CC1 (relative stereo) | 9.4 | ≤ 50 | – | – | inactive | –
11 | CC(C)=C1C(=O)C[C@@]2(C)C/C=C(\C)CC[C@@H](OO)/C(C)=C/C[C@H]12 (relative stereo) | 36.4 | ≤ 50 | – | – | inactive | –
12 | CC(C)=C1C(=O)C[C@@]2(C)C/C=C(\C)CC[C@@H]3O[C@@]3(C)CC[C@H]12 | 23.2 | ≤ 50 | inactive | – | – | inactive
13 | C=C1CC/C=C(\C)CC[C@@H]2C(=C(C)C)C(=O)C[C@@]2(C)C[C@@H]1OC(C)=O (relative stereo) | 20.3 | ≤ 50 | – | – | – | –
14 | CC(C)=C1C(=O)C[C@@]2(C)C[C@H]3O[C@]3(C)CC[C@@H]3O[C@@]3(C)CC[C@H]12 | 37.7 | – | inactive | inactive | – | inactive
15 | C/C1=C\C[C@]2(C)CC=C(C(C)(C)O)[C@H]2CC/C(C)=C/CC1 [PALOMINOL] | 31.2 | ≤ 50 | – | – | inactive | –
16 | CC(=O)O[C@H]1C/C(C)=C/C[C@]2(C)CC(=O)C(=C(C)C)[C@H]2CC[C@]2(C)O[C@@H]12 | 33.3 | – | – | – | – | –
17 | CC(C)=C1C(=O)C[C@@]2(C)C/C=C(\C)CC/C=C(\C)CC[C@H]12 [DOLABELLANE] | 45.5 | ≤ 50 | inactive | – | inactive | inactive
18 | C=C1CC[C@@H](O)[C@]2(C)CC[C@@H]3C(=C(C)C)C(=O)C[C@@]3(C)C[C@@H]12 | – | ≤ 50 | – | – | – | –

From ChEMBL document CHEMBL1158572, “Dolabellane-type diterpenoids with antiprotozoan activity from a southwestern Caribbean gorgonian octocoral of the genus Eunicea” (J Nat Prod, 2010)
